From PubChem BioAssay
ATG4B inh: blocks human ATG4B protease cleavage of LC3 substrate. inhibition, % at 8.33 µM. AID 504462. Q9Y4P1. actives 0.51% (n = 340,000). ATG4B cleavage of LC3-PLA2, NBD-HPC fluorescence, 1 h; in the data active means inhibition above about 40%
LANA-H2A inh: blocks KSHV LANA binding to histone H2A/H2B. cell-free LANA-H2A/H2B peptide, fluorescence polarization. actives 0.6% (n = 320,000). inhibition, % (test concentration not listed). Q9QR71. AID 2629; in the data active means inhibition mostly above about 10%, no sharp cut-off; inactive means mostly below about 6.7%
Target sequence (Q9QR71 whole entry, looked up): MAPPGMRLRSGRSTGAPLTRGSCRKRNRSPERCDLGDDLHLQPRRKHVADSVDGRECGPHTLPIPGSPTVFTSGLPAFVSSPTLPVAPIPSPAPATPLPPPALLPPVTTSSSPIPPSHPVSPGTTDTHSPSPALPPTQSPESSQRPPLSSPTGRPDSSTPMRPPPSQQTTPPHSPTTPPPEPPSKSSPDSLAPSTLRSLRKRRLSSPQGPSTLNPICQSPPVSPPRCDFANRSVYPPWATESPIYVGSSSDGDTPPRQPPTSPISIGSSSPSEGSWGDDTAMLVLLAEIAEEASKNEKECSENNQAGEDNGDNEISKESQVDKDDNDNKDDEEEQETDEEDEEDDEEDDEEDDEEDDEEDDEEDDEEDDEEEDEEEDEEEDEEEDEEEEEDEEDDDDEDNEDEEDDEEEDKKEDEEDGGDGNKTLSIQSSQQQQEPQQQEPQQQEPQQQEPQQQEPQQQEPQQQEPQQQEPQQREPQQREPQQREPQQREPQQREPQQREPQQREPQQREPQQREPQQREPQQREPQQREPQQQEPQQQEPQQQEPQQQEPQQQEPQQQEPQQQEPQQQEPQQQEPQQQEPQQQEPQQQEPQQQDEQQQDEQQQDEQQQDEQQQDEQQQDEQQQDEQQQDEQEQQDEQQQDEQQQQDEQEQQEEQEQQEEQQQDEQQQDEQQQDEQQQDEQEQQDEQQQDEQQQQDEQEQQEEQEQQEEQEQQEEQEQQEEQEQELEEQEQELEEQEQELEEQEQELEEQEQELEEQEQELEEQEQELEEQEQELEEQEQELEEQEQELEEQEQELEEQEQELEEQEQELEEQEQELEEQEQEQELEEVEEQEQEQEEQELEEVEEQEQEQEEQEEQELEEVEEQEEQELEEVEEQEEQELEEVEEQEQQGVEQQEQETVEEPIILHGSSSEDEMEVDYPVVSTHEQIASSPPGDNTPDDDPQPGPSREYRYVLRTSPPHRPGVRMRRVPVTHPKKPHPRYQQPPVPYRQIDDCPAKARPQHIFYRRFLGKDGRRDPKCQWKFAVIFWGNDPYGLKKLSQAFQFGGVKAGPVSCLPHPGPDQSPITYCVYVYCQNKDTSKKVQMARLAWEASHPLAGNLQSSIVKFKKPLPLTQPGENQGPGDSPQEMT
AI-2 QS modul: Vibrio harveyi AI-2 quorum sensing modulation; activity change, % at 7.5 µM; Vibrio harveyi JMH597 AI-2 luminescence/OD600 ratio, 9 h; stronger effect = lower value; strain lacks LuxN and CqsS sensors; 0 = neutral-control median; AID 2094; actives 0.4% (n = 300,000); in the data active means activity change below about -75%, passing the limit was not always enough; inconclusive means no clear call, values can overlap the other calls;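 further: luminescence divided by OD600 gain over 9 h not by final OD600 alone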
HDAC3 inhib: blocks human histone deacetylase 3; actives 0.15% (n = 320,000); recombinant HDAC3, fluorogenic peptide/trypsin coupled, fluorescence; O15379; AID 2718; inhibition, % at 8.3 µM; in the data active means inhibition above about 26%, passing the limit was not always enough; inconclusive means no clear call, values can overlap the other calls
HKDC1 inhibitor: blocks human hexokinase HKDC1 activity. recombinant HKDC1, G6PDH/diaphorase resazurin coupled fluorescence. Q2TB90. actives 0.16% (n = 340,000). inhibition, % at 20 µM;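 active means inhibition above about 35% when tested at 20 µM, limit read from the data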;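 further: plate controls were DMSO wells with enzyme for no effect and DMSO wells lacking enzyme for full effect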
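Test system: Recombinant HKDC1 (HK5) hexokinase enzyme, produced in-house | Input: HKDC1 at 5 µg/mL | Buffer or medium: Tris pH 8.0 buffer with MgCl2, Tween-20, BSA, BME | Schedule: 90 min reaction incubation at room temperature, dark | Technique: Resazurin-to-resorufin fluorescence via G6PDH and diaphorase coupling, 525/613 nm | Controls: DMSO wells with and without enzyme mix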
Bfl-1 A1 inh: inhibitors of the anti-apoptotic protein A1, read as caspase activation | MEF A1-2A-BIM cells, Caspase-Glo 3/7 luminescence, 3 h; percent of clofoctol response, vehicle zero | caspase activation, % (concentration not given with the values) | actives 0.066% (n = 330,000) | AID 2462;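 active means over half of replicate activation scores above 10%, or exactly half above 10 with the replicate mean above 10; inconclusive means replicate mean below 10 yet half the replicates above 10; inactive means over half of replicates below 10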
ATG4B conf: confirmation of human ATG4B inhibitors. shares compounds with ATG4B inh. ATG4B protease fluorescent substrate cleavage assay. AID 504757. actives 92% (n = 320). inhibition, % at 8.33 µM; in the data active means inhibition above about 39%
PLA2 counter: inhibits human PLA2, flagging false ATG4B inhibitors. actives 66% (n = 1,600). inhibition, % at 8.33 µM. shares compounds with ATG4B inh. purified PLA2, NBD-C6-HPC fluorescence, 45 min. AID 588402; in the data active means inhibition above about 50%
Active calls of the source: *; ? = inconclusive; . = no result shown. Shown are actives, neighbours in structure and some others; about 1.8% of the full set was active somewhere.

SMILES | ATG4B inh | LANA-H2A inh | AI-2 QS modul | HDAC3 inhib | HKDC1 inhibitor | Bfl-1 A1 inh | PLA2 counter | others
CN(C)S(=O)(=O)c1cccc(NC(=O)CSc2ncnc3ccccc23)c1 | 25 | 6 | -46 | -1 | -6 | 0 | .
O=c1cc(-c2ccccc2Cl)oc2c(NS(=O)(=O)c3ccccc3C(F)(F)F)ccc(O)c12 | 42* | 0 | 16 | 4 | -6 | -1 | 53*
COc1ccc(C(=O)Nc2cc(C)nn2-c2cccc(F)c2)cc1 | 2 | 2 | 18 | 10 | -6 | 0 | .
N/C(=N/O)c1ccccc1N1CCC(Cc2ccccc2)CC1 | 40* | 5 | 15 | -1 | -8 | 1 | 58*
CCc1ccc(-n2cccc2/C=C2/C(=N)N3C(=NC2=O)SN=C3S(C)(=O)=O)cc1 | 45* | -12 | 2 | 6 | 10 | 1 | 33 | ATG4B conf=68*
O=C(COC(=O)c1ccc(Br)o1)Nc1cccc(S(=O)(=O)N2CCCCC2)c1 | -8 | 9 | . | -10 | -1 | 3 | .
CCn1c(O)c(/C=C2\C=NN=C2c2ccc(C)cc2)sc1=S | -1 | 2 | 0 | -4 | 2 | 0 | .
N#Cc1c(N)[nH]c2ccc(Sc3ccccc3)cc12 | 41* | . | . | . | 2 | . | 40 | ATG4B conf=68*
COc1cc(OC)cc(C(=O)NCCc2cnc[nH]2)c1 | -4 | 0 | 5 | 2 | -4 | -1 | .
CCCCOc1ccc(-c2c(C#N)c(N)nc(SCC(N)=O)c2C#N)cc1 | 53* | -6 | 12 | 11 | 10 | 0 | 58*
COc1ccc(C)cc1S(=O)(=O)NC1CCCC1 | -12 | 2 | 19 | -5 | -2 | -1 | .
CCCCCCCCCCCCCCCC[N+](C)(C)CCl | 56* | . | . | . | 16 | . | 39 | ATG4B conf=57*
O=c1oc2ccccc2cc1-c1csc(NN=C2CCCCC2)n1 | 41* | -1 | 22 | 4 | -2 | -2 | 66*
Cc1cccc(NC(=S)Nc2ccc(Oc3ccccc3)cc2)n1 | 44* | 3 | 24 | 1 | 15 | -1 | 45 | ATG4B conf=67*
CN(C)S(=O)(=O)N1CCN(CC(=O)Nc2ccc(Br)cc2)CC1 | 7 | 2 | 21 | -3 | 0 | 1 | .
O=C(Nc1nc(-c2ccco2)c(-c2ccco2)s1)c1c(F)cccc1Cl | 64* | -3 | . | 14 | 6 | ? | 79*
Cc1cccc(C(=O)NNC(=S)NC(=O)c2ccccc2)c1 | -1 | 0 | ? | 1 | -4 | -1 | .
Cc1cccc(NC(=S)NCCSc2ccc(Cl)cc2)c1 | 51* | -1 | 25 | 2 | 1 | 3 | 64*
O=C(COc1ccc(Cl)cc1)NCC(=O)N/N=C/c1cccs1 | 1 | -1 | 3 | 2 | -1 | 0 | .
O=C(O)c1ccc(S(=O)(=O)Nc2ccc(O)c(Sc3nc4ccccc4s3)c2)cc1 | 5 | 9 | 15 | -4 | 12 | 0 | .
O=C(O)COc1ccc(-c2nc(-c3ccccc3)c(-c3ccccc3)[nH]2)cc1 | 48* | -2 | 16 | -47 | -3 | 0 | 59*
CC(C)OCCCNc1nc2c(cnn2C)c(=O)[nH]1 | -2 | . | . | . | 7 | . | .
O=C1C(=O)N(C/C=C/c2ccccc2)c2ccccc21 | 49* | -2 | 24 | -2 | 19 | ? | 54*
Cc1nc(NS(=O)(=O)c2ccc(Br)cc2)c2c3c(sc2n1)CCC3 | 68* | 5 | 20 | 1 | 3 | -1 | 72*
CN1CCN(C2=C(NS(=O)(=O)c3ccccc3)C(=O)c3ccccc3C2=O)CC1 | -7 | 7 | 5 | 3 | 14 | 0 | .
SMILES | ATG4B inh | LANA-H2A inh | AI-2 QS modul | HDAC3 inhib | HKDC1 inhibitor | Bfl-1 A1 inh | PLA2 counter | others
O=C(N/N=C/c1ccccc1Cl)c1nc2ccc([N+](=O)[O-])cc2c(=O)[nH]1 | 41* | -2 | 49 | 5 | 6 | -4 | 43 | ATG4B conf=66*
O=C(Nc1ccc(Br)cc1)C1CC(O)CN1C(=O)Oc1ccccc1 (stereo not given) | -6 | 3 | 4 | 2 | -4 | 0 | .
Cc1cccc(C)c1OCc1nc2ccccc2c(=O)n1/N=C/c1ccc(OCC(=O)O)cc1 | 53* | -3 | 48 | 6 | -5 | 1 | 37 | ATG4B conf=62*
C=CCSC1=N/C(=C\c2cc(OCC)c(OC(C)=O)c([N+](=O)[O-])c2)C(=O)S1 | 89* | -9 | -1 | 8 | 18 | 0 | 94*
CCn1c2ccccc2c2cc(NC(=O)c3ccc(C)c([N+](=O)[O-])c3)ccc21 | -7 | 1 | 21 | 6 | 0 | 1 | .
O=C(Nc1ccccc1)c1ccc(NCCc2ccccc2)c([N+](=O)[O-])c1 | -3 | -5 | 45 | -6 | -15 | 1 | .
Cc1cc(C)c(OCC(=O)Nc2cccc(NC(=O)c3ccco3)c2)c(Br)c1 | 60* | 2 | 19 | 8 | 5 | 0 | 63*
Cc1cc(OCC(=O)Nc2ccc(S(=O)(=O)NC3=NCCCCC3)cc2)c(C(C)C)cc1Cl | 48* | -4 | 21 | 17 | -3 | 1 | 56*
O=C(Nc1sc2c(c1C(=O)O)CCCC2)c1cccc(Cl)c1 | 42* | 2 | 54 | 2 | 5 | -13 | 51*
CCOc1ccc(S(=O)(=O)NC2CCCCCC2)cc1 | -2 | 2 | -1 | -1 | -1 | 0 | .
Cc1ccc(-c2csc3ncnc(-n4cnc5ccccc54)c23)cc1 | 23 | 0 | 26 | -9 | -5 | 0 | .
C=CCSC1=N/C(=C\c2ccc3c(c2)OCO3)C(=O)S1 | 6 | 5 | 1 | -3 | -2 | -1 | .
CCOc1ccc(OCC)c(NC(=O)CN2CCC(NC(=O)c3cccc(F)c3)CC2)c1 | 79* | 2 | 0 | -7 | -2 | 1 | 76*
Cc1c2ccccc2cc[n+]1CCCS(=O)(=O)[O-] | -3 | -2 | 21 | 0 | 6 | -1 | .
O=C(COC(=O)c1ncc(Cl)c(Cl)c1Cl)c1ccc(Cl)s1 | 40 | -4 | 11 | 0 | -4 | 1 | 22
Cc1cc(C)c(S(=O)(=O)N2CCCOC2CNC(=O)C(=O)NCc2ccco2)c(C)c1 (stereo not given) | -12 | 3 | 22 | -2 | -11 | -1 | .
COc1ccc(-c2cc(C(F)(F)F)nc(SCc3cccc(C(=O)O)c3)n2)cc1 | 44* | 1 | 19 | 2 | -2 | 0 | 56*
Oc1cccc(C=NCc2ccccc2)c1O | 25 | 6 | 23 | 1 | 8 | 0 | .
